Assay results published in ChEMBL document CHEMBL1123950, “N-(Retinoyl)amino acids. Synthesis and chemopreventive activity in vitro” (1988).
pEC50: −log10 of the molar value. One block for each compound: values may come before it.

Key:
[1] = tested on: Cricetinae gen. sp.; test: Cultures with marked degree of squamous metaplasia at a concentration of 10e-10; assay type: functional, Cricetulus griseus
In short: (§1)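 Tracheas from 29-31-day-old hamsters fed a vitamin A free diet; cultured in serum-free CMRL 1066 (insulin 1.0 μg/mL, hydrocortisone hemisuccinate 0.1 μg/mL, glutamine 2 mM, Garamycin 50 μg/mL), 50% O2/45% N2/5% CO2, rocked, 36 °C. Retinoid-free 3 days, then retinoid in DMSO (final 0.1%) for 7 days; medium and gas changed three times. Formalin-fixed day 10; squamous metaplasia graded: mild 2-10%, marked 10-40%, severe >40%.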

[2] = tested on: Cricetinae gen. sp.; test: Cultures with marked degree of squamous metaplasia at a concentration of 10e-11; assay type: functional, Cricetulus griseus; in short: as §1
[3] = tested on: Cricetinae gen. sp.; test: Cultures with marked degree of squamous metaplasia at a concentration of 10e-8 M; assay type: functional, Cricetulus griseus; in short: as §1
[4] = tested on: Cricetinae gen. sp.; test: Cultures with marked degree of squamous metaplasia at a concentration of 10e-9; assay type: functional, Cricetulus griseus; in short: as §1
[5] = tested on: Cricetinae gen. sp.; test: Cultures with mild degree of squamous metaplasia at a concentration of 10e-10; assay type: functional, Cricetulus griseus; in short: as §1
[6] = tested on: Cricetinae gen. sp.; test: Cultures with mild degree of squamous metaplasia at a concentration of 10e-11; assay type: functional, Cricetulus griseus; in short: as §1
[7] = tested on: HEp-2; test: Viability of human epidermoid carcinoma cells (H.Ep-2) at a concentration 10 ug/mL; assay type: functional
In short: (§2)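 Human epidermoid carcinoma H.Ep.-2 cells, clone-colony viability assay with retinoid at 1-40 μg/mL; incubated 37 °C for 12 days, stained, colonies counted. % of control = 100 × treated colonies/control colonies.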

[8] = tested on: HEp-2; test: Viability of human epidermoid carcinoma cells (H.Ep-2) at a concentration 1 ug/mL; assay type: functional; in short: as §2
[9] = tested on: HEp-2; test: Viability of human epidermoid carcinoma cells (H.Ep-2) at a concentration 20 ug/mL; assay type: functional; in short: as §2
[10] = tested on: HEp-2; test: Viability of human epidermoid carcinoma cells (H.Ep-2) at a concentration 40 ug/mL; assay type: functional; in short: as §2
[11] = tested on: Cricetinae gen. sp.; test: Cultures with severe degree of squamous metaplasia at a concentration of 10e-9; assay type: functional, Cricetulus griseus
In short: (§3)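 Tracheas from 29-31-day-old hamsters kept on a vitamin A free diet, cultured in serum-free CMRL 1066 (insulin 1.0 μg/mL, hydrocortisone hemisuccinate 0.1 μg/mL, glutamine 2 mM, Garamycin 50 μg/mL), 50% O2/45% N2/5% CO2, rocked at 36 °C. Retinoid-free for 3 days, then retinoid in DMSO (0.1% final) for 7 days. Fixed in formalin; squamous metaplasia graded mild 2-10%, marked 10-40%, severe >40%.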

[12] = tested on: Cricetinae gen. sp.; test: Cultures with mild degree of squamous metaplasia at a concentration of 10e-8 M; assay type: functional, Cricetulus griseus; in short: as §1
[13] = tested on: Cricetinae gen. sp.; test: Cultures with mild degree of squamous metaplasia at a concentration of 10e-9; assay type: functional, Cricetulus griseus; in short: as §1
[14] = tested on: Cricetinae gen. sp.; test: Cultures with minimal degree of squamous metaplasia at a concentration of 10e-10; assay type: functional, Cricetulus griseus; in short: as §1
[15] = tested on: Cricetinae gen. sp.; test: Cultures with minimal degree of squamous metaplasia at a concentration of 10e-11; assay type: functional, Cricetulus griseus; in short: as §1
[16] = tested on: Cricetinae gen. sp.; test: Cultures with minimal degree of squamous metaplasia at a concentration of 10e-8 M; assay type: functional, Cricetulus griseus; in short: as §1
[17] = tested on: Cricetinae gen. sp.; test: Cultures with minimal degree of squamous metaplasia at a concentration of 10e-9; assay type: functional, Cricetulus griseus; in short: as §1
[18] = tested on: Cricetinae gen. sp.; test: Cultures with no evidence of squamous metaplasia at a concentration of 10e-10; assay type: functional, Cricetulus griseus; in short: as §1
[19] = tested on: Cricetinae gen. sp.; test: Cultures with no evidence of squamous metaplasia at a concentration of 10e-11; assay type: functional, Cricetulus griseus; in short: as §1
[20] = tested on: Cricetinae gen. sp.; test: Cultures with no evidence of squamous metaplasia at a concentration of 10e-8 M; assay type: functional, Cricetulus griseus; in short: as §1
[21] = tested on: Cricetinae gen. sp.; test: Cultures with no evidence of squamous metaplasia at a concentration of 10e-9; assay type: functional, Cricetulus griseus; in short: as §1
[22] = tested on: Cricetinae gen. sp.; test: Cultures with severe degree of squamous metaplasia at a concentration of 10e-11; assay type: functional, Cricetulus griseus; in short: as §3
[23] = tested on: Cricetinae gen. sp.; test: Cultures with severe degree of squamous metaplasia at a concentration of 10e-8 M; assay type: functional, Cricetulus griseus; in short: as §3
[24] = tested on: Cricetinae gen. sp.; test: Reversal of keratinization in vitamin A deficient hamster trachea culture at a concentration of 10e-8 M; assay type: functional, Cricetulus griseus; conditions: read-out: ED50 (the source's name); in short: as §3
[25] = tested on: L1210; test: Inhibition of proliferation of L1210 cells in culture at a concentration 10 ug/mL; assay type: functional, Mus musculus; parameters: scale not given: the % may be the effect or the level left
In short: (§4)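 L1210 suspension of about 10⁵ cells treated with retinoid at 1-40 μg/mL, 37 °C for 48 h; cells counted at 0 and 48 h, three cultures averaged per concentration. % of control = 100 × (treated 48 h − 0 h count)/(control 48 h − 0 h count).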

[26] = tested on: L1210; test: Inhibition of proliferation of L1210 cells in culture at a concentration 1 ug/mL; assay type: functional, Mus musculus; parameters: scale not given: the % may be the effect or the level left; in short: as §4
[27] = tested on: L1210; test: Inhibition of proliferation of L1210 cells in culture at a concentration 20 ug/mL; assay type: functional, Mus musculus; parameters: scale not given: the % may be the effect or the level left; in short: as §4
[28] = tested on: Cricetinae gen. sp.; test: Cultures with severe degree of squamous metaplasia at a concentration of 10e-10; assay type: functional, Cricetulus griseus; in short: as §1
[29] = tested on: HEp-2; test: Viability of human epidermoid carcinoma cells (H.Ep-2) at a conc 10 ug/mL; assay type: functional; in short: as §2
[30] = tested on: HEp-2; test: Viability of human epidermoid carcinoma cells (H.Ep-2) at a conc 1 ug/mL; assay type: functional; in short: as §2
[31] = tested on: HEp-2; test: Viability of human epidermoid carcinoma cells (H.Ep-2) at a conc 40 ug/mL; assay type: functional; in short: as §2
[32] = tested on: HEp-2; test: Viability of human epidermoid carcinoma cells (H.Ep-2) at a conc 20 ug/mL; assay type: functional; in short: as §2
[33] = tested on: Cricetinae gen. sp.; test: Reversal of keratinization in vitamin A deficient hamster trachea culture; assay type: functional, Cricetulus griseus; conditions: read-out: ED50 (the source's name); in short: as §3
[34] = tested on: L1210; test: Inhibition of proliferation of L1210 cells in culture at a conc 10 ug/mL; assay type: functional, Mus musculus; parameters: scale not given: the % may be the effect or the level left; in short: as §4
[35] = tested on: L1210; test: Inhibition of proliferation of L1210 cells in culture at a conc 1 ug/mL; assay type: functional, Mus musculus; parameters: scale not given: the % may be the effect or the level left; in short: as §4
[36] = tested on: L1210; test: Inhibition of proliferation of L1210 cells in culture at a conc 20 ug/mL; assay type: functional, Mus musculus; parameters: scale not given: the % may be the effect or the level left; in short: as §4
[37] = tested on: L1210; test: Inhibition of proliferation of L1210 cells in culture at a conc 40 ug/mL; assay type: functional, Mus musculus; parameters: scale not given: the % may be the effect or the level left; in short: as §4
[38] = tested on: Cricetinae gen. sp.; test: Cultures with marked degree of squamous metaplasia at a conc of 10e-10 M; assay type: functional, Cricetulus griseus; in short: as §1
[39] = tested on: Cricetinae gen. sp.; test: Cultures with marked degree of squamous metaplasia at a conc of 10e-8 M; assay type: functional, Cricetulus griseus; in short: as §1
[40] = tested on: Cricetinae gen. sp.; test: Cultures with marked degree of squamous metaplasia at a conc of 10e-9 M; assay type: functional, Cricetulus griseus; in short: as §1
[41] = tested on: Cricetinae gen. sp.; test: Cultures with mild degree of squamous metaplasia at a conc of 10e-10 M; assay type: functional, Cricetulus griseus; in short: as §1
[42] = tested on: Cricetinae gen. sp.; test: Cultures with mild degree of squamous metaplasia at a conc of 10e-11 M; assay type: functional, Cricetulus griseus; in short: as §1
[43] = tested on: Cricetinae gen. sp.; test: Cultures with mild degree of squamous metaplasia at a conc of 10e-8 M; assay type: functional, Cricetulus griseus; in short: as §1
[44] = tested on: Cricetinae gen. sp.; test: Cultures with minimal degree of squamous metaplasia at a conc of 10e-10 M; assay type: functional, Cricetulus griseus; in short: as §1
[45] = tested on: Cricetinae gen. sp.; test: Cultures with minimal degree of squamous metaplasia at a conc of 10e-11 M; assay type: functional, Cricetulus griseus; in short: as §1
[46] = tested on: Cricetinae gen. sp.; test: Cultures with minimal degree of squamous metaplasia at a conc of 10e-8 M; assay type: functional, Cricetulus griseus; in short: as §1
[47] = tested on: Cricetinae gen. sp.; test: Cultures with minimal degree of squamous metaplasia at a conc of 10e-9 M; assay type: functional, Cricetulus griseus; in short: as §1
[48] = tested on: Cricetinae gen. sp.; test: Cultures with no evidence of squamous metaplasia at a conc of 10e-10 M; assay type: functional, Cricetulus griseus; in short: as §1
[49] = tested on: Cricetinae gen. sp.; test: Cultures with no evidence of squamous metaplasia at a conc of 10e-11 M; assay type: functional, Cricetulus griseus; in short: as §1
[50] = tested on: Cricetinae gen. sp.; test: Cultures with no evidence of squamous metaplasia at a conc of 10e-8; assay type: functional, Cricetulus griseus; in short: as §1
[51] = tested on: Cricetinae gen. sp.; test: Cultures with no evidence of squamous metaplasia at a conc of 10e-9 M; assay type: functional, Cricetulus griseus; in short: as §1
[52] = tested on: Cricetinae gen. sp.; test: Cultures with severe degree of squamous metaplasia at a conc of 10e-10 M; assay type: functional, Cricetulus griseus; in short: as §1
[53] = tested on: Cricetinae gen. sp.; test: Cultures with severe degree of squamous metaplasia at a conc of 10e-11 M; assay type: functional, Cricetulus griseus; in short: as §1
[54] = tested on: Cricetinae gen. sp.; test: Cultures with severe degree of squamous metaplasia at a conc of 10e-8 M; assay type: functional, Cricetulus griseus; in short: as §1
[55] = tested on: Cricetinae gen. sp.; test: Cultures with severe degree of squamous metaplasia at a conc of 10e-9 M; assay type: functional, Cricetulus griseus; in short: as §1
[56] = tested on: Cricetinae gen. sp.; test: Reversal of keratinization in vitamin A deficient hamster trachea culture at a conc of 10e-8 M; assay type: functional, Cricetulus griseus; conditions: read-out: ED50 (the source's name); in short: as §3
[57] = tested on: Cricetinae gen. sp.; test: Cultures with marked degree of squamous metaplasia at a conc of 10e-11 M; assay type: functional; in short: as §1
[58] = tested on: Cricetinae gen. sp.; test: Cultures with mild degree of squamous metaplasia at a conc of 10e-9 M; assay type: functional, Cricetulus griseus; in short: as §1

- pEC50 [24]: 10.00
Compound: CC1=C(/C=C/C(C)=C/C=C/C(C)=C/C(=O)NC(CC(C)C)C(=O)O)C(C)(C)CCC1 (stereo not drawn)
- Culture [1]: 32%
- Culture [2]: 58%
- Culture [3]: 0%
- Culture [4]: 9%
- Culture [5]: 16%
- Culture [6]: 14%
- Control [7]: 29%
- Control [8]: 73%
- Control [9]: 14%
- Control [10]: 25%
- Culture [11]: 0%
- Culture [12]: 4%
- Culture [13]: 4%
- Culture [14]: 0%
- Culture [15]: 0%
- Culture [16]: 0%
- Culture [17]: 0%
- Culture [18]: 48%
- Culture [19]: 14%
- Culture [20]: 96%
- Culture [21]: 87%
- Culture [22]: 14%
- Culture [23]: 0%
- Control [25]: 62%
- Control [26]: 95%
- Control [27]: 20%
- Culture [28]: 4%

- pEC50 [33]: 9.52
Compound: CC1=C(/C=C/C(C)=C/C=C/C(C)=C\C(=O)NCCO)C(C)(C)CCC1
- Control [29]: 38%
- Control [30]: 61%
- Control [31]: 27%
- Control [32]: 21%
- Control [34]: 57%
- Control [35]: 76%
- Control [36]: 56%
- Control [37]: 0.5%

- pEC50 [56]: 9.40
Compound: CC1=C(/C=C/C(C)=C/C=C/C(C)=C/C(=O)NC(C)C(=O)O)C(C)(C)CCC1 (stereo not drawn)
- Culture [38]: 58%
- Culture [39]: 0%
- Culture [40]: 0%
- Culture [41]: 14%
- Culture [42]: 29%
- Culture [43]: 0%
- Culture [44]: 0%
- Culture [45]: 0%
- Culture [46]: 0%
- Culture [47]: 0%
- Culture [48]: 14%
- Culture [49]: 0%
- Culture [50]: 100%
- Culture [51]: 72%
- Culture [52]: 14%
- Culture [53]: 14%
- Culture [54]: 0%
- Culture [55]: 14%
- Culture [57]: 57%
- Culture [58]: 14%
